Measured values collected from several papers.
Matrix: plasma

Structure (SMILES) | host | route | dose | notes | AUC(0-inf)
COc1ccc(N(Cc2csc(-c3ccccc3)n2)C(=O)CCCCCC(=O)NO)cc1 | female Sprague-Dawley rat | oral | 30 mg/kg | – | 32.4 ng·h/mL
CC[C@H](C)[C@H](NC(=O)[C@@H]1CCCN1C(=O)CNC(=O)[C@H](Cc1ccccc1)NC(=O)[C@H](CC(N)=O)NC(=O)[C@H](CC(N)=O)NC(=O)[C@H](CO)NC(=O)[C@H](CO)NC(=O)[C@H](Cc1c[nH]cn1)NC(=O)[C@H](CCCNC(=N)N)NC(=O)[C@H](CC(C)C)NC(=O)[C@H](Cc1ccccc1)NC(=O)[C@H](CCC(=O)O)NC(=O)[C@H](C)NC(=O)[C@H](CC(C)C)NC(=O)[C@H](CCCNC(=N)N)NC(=O)[C@H](CCC(N)=O)NC(=O)[C@@H](NC(=O)[C@H](C)NC(=O)[C@@H]1CSSC[C@H](NC(=O)[C@H](CCCCN)NC(=O)CC[C@H](NC(=O)CCCCCCCCCCCCCCCCCCC(=O)O)C(=O)O)C(=O)N[C@@H](CC(N)=O)C(=O)N[C@@H]([C@@H](C)O)C(=O)N[C@@H](C)C(=O)N[C@@H]([C@@H](C)O)C(=O)N1)[C@@H](C)O)C(=O)N[C@@H](CC(C)C)C(=O)N1CCC[C@H]1C(=O)N1CCC[C@H]1C(=O)N[C@H](C(=O)N[C@@H](CC(N)=O)C(=O)N[C@H](C(=O)NCC(=O)N[C@@H](CO)C(=O)N[C@@H](CC(N)=O)C(=O)N[C@H](C(=O)N1CCC[C@H]1C(N)=O)[C@@H](C)O)C(C)C)[C@@H](C)O | male Sprague-Dawley rat | subcutaneous | 30 nmol/kg | single dose | 5 µM·h
CCN(CC)Cc1ccc2cc(COC(=O)Nc3ccc(C(=O)NO)cc3)ccc2c1 | male Sprague-Dawley rat | oral | 10 mg/kg | – | 8730 ng·h/mL
CCOc1c([C@H](C)n2nc(C)c3c(N)ncnc32)cc(Cl)c(F)c1[C@@H]1CNC(=O)C1 | male Sprague-Dawley rat | oral | 2 mg/kg | single dose | 4610 ng·h/mL
COc1ccc(-c2coc3cc(O)cc(O)c3c2=O)cc1 | rat | intravenous | 2 mg/kg | – | 683 ng·h/mL
Cn1c(=O)c2[nH]cnc2n(C)c1=O | male Sprague-Dawley rat | intravenous | 22.5 mg/kg | – | 59400 ng·h/mL
COc1cc(-c2cc(C(C)=O)n3ccccc23)c(OC)cc1Cn1ccnc1 | male Sprague-Dawley rat | oral | 5 mg/kg | – | 2160 ng·h/mL
CCCc1nc2c(C)cc(-c3nc4ccccc4n3C)cc2n1Cc1ccc(-c2ccccc2C(=O)O)cc1 | male Sprague-Dawley rat | oral | 8 mg/kg | single dose | 1950 ng·h/mL
C1=C/COCc2cc(ccc2OCCN2CCCC2)Nc2nccc(n2)-c2cccc(c2)COC/1 | male Sprague-Dawley rat | oral | 36 mg/kg | – | 3320 ng·h/mL
COc1nc(-c2cccc(-c3ccccc3)c2C)ccc1CNCCNC(=O)CCCCCCCCCCC(=O)N1CCN(CCNC(=O)c2cc3c(=O)n4cccc(C)c4nc3n(CCc3cccs3)c2=N)CC1 | male Sprague-Dawley rat | oral | 40 mg/kg | – | 305 ng·h/mL
Cc1nc(Nc2ncc(C(=O)Nc3c(C)cccc3Cl)s2)cc(N2CC[C@H](O)C2)n1 | male Sprague-Dawley rat | oral | 5 mg/kg | single dose | 2.71 µM·h
C[C@H]1Oc2cc(cnc2N)-c2c(nn(C)c2C#N)CN(C)C(=O)c2ccc(F)cc21 | Sprague-Dawley rat | intravenous | 1 mg/kg | single dose | 4470 ng·h/mL
CC[C@@H]([C@H](C)O)n1ncn(-c2ccc(N3CCN(c4ccc(OC[C@@H]5CO[C@@](Cn6cncn6)(c6ccc(F)cc6F)C5)cc4)CC3)cc2)c1=O | Sprague-Dawley rat | oral | 40 mg/kg | – | 10200 ng·h/mL
CONC(=O)c1cccc2c1cc(C)n2-c1nc2c(c(NCc3ccccc3)n1)CCCN2 | male Sprague-Dawley rat | intravenous | 1 mg/kg | single dose | 32.5 ng·h/mL
O=C1CCC(N2Cc3cc(C4CCN(Cc5ccccc5)CC4)ccc3C2=O)C(=O)N1 (stereo not drawn) | male Sprague-Dawley rat | oral | 3 mg/kg | – | 349 ng·h/mL
